Bioassay records deposited in PubChem by Broad Institute.
This is a sample that favours compounds with a hit; in the whole collection about 2.9% have one here.
HIV Env fusion – blocks HIV Env-driven cell-cell fusion; HeLa-JRFL Env/CEM21 cell fusion, luciferase; inhibition, % at 12.3 µM; 360,000 compounds, 1.1% hits; AID 651610;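 active = mean replicate inhibition score of at least 50 and every replicate individually at or above 50; inconclusive = only one of the two criteria met; inactive = mean below 50 and not all replicates reaching 50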
CDK5 inh – inhibitors of human CDK5/p35 kinase; Q00535+Q15078; Recombinant CDK5/p35, ADP-Glo luminescence, 60 min; inhibition, % at 10 µM; 330,000 compounds, 0.01% hits;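 active = highest replicate inhibition of at least 50% and at least 75% of replicates reaching 50%; inconclusive = only one of the two criteria met; inactive = both criteria failed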
dFosB act – mouse delta FosB homodimer activation; AID 493131; 340,000 compounds, 0.99% hits; purified delta FosB, TAMRA-CDK5 oligo fluorescence polarization; percent of positive-control signal above neutral wells; activation, % at 25 µM; P13346;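 active = mean activation above about 17%, with every replicate also reaching it, limit read from the data, passing the limit was not always enough; inconclusive = only one of the two conditions met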
Target sequence (P13346 whole entry, looked up): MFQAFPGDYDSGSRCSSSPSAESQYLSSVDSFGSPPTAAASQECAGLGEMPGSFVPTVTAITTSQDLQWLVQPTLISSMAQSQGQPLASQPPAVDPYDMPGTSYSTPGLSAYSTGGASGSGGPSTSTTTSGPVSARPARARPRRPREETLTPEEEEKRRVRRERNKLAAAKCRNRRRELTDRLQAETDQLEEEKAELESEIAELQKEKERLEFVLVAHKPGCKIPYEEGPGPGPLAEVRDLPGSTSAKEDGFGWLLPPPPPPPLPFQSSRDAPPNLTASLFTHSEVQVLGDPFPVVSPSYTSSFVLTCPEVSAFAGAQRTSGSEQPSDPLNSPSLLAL
PAX8 inh HTS – lowers PAX8-driven luciferase in RMG-I cells; AID 652154; inhibition, % at 12.6 µM; RMG-I TPO-luciferase reporter, SteadyGlo, 24 h; 360,000 compounds, 1.2% hits;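 active = mean replicate inhibition at least 60% with every replicate also reaching 60%; inconclusive = only one of the two criteria is met; inactive = mean below 60% and not all replicates reaching 60%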;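 also: luciferase light reporting Pax8 driven TPO promoter activity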
Cneo AK release – causes C. neoformans cell lysis; adenylate kinase release luminescence, 4 h; normalised: neutral wells 0, clomiphene wells 100; lysis activity, % at 15 µM; 360,000 compounds, 0.2% hits; AID 651654;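 active = mean lysis activity across replicates of at least 80%, whatever share of replicates individually reach that level; inactive = mean lysis activity below 80%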
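Assay system: Cryptococcus neoformans yeast cells / Dosing: single-point compound dose / Timing: 4 h at 37 °C static, read 1 h later / Measured by: luminescence of released adenylate kinase using an AK detection reagent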
GSIS activator – primary screen for activators of insulin secretion dependent on glucose, INS-1E cells, GLuc reporter luminescence. AID 743287. INS-1E GLuc reporter insulin secretion, 2-3 h. activation, % at 16.6 µM. 370,000 compounds, 0.61% hits;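 active = lowest replicate activation of at least 40%, so every replicate reaches that level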
Of the large screens only hits and unclear results are named; the others gave an inactive call; [ ] = dose if it differs, or a comment.

COc1ccc(NC(=O)Nc2ccc3c(c2)C(=O)N([C@H](C)CO)C[C@H](C)[C@H](CN(C)C(=O)NC2CCCCC2)OCCCC[C@@H](C)O3)cc1	none (no result: CDK5 inh, dFosB act)
COc1ccc2c3c(n(C)c2c1)[C@@H](CO)N(C(=O)Cc1ccccn1)CC31CN(CC2CC2)C1	none (no result: HIV Env fusion, CDK5 inh, dFosB act, Cneo AK release)
COCCNC(=O)C[C@@H]1C[C@H]2c3cc(NS(=O)(=O)c4ccc(F)cc4)ccc3O[C@H]2[C@@H](CO)O1	none (no result: CDK5 inh, dFosB act)
C[C@@H]1CN([C@H](C)CO)S(=O)(=O)c2ccc(C#Cc3ccc(F)cc3)cc2O[C@H]1CN(C)S(=O)(=O)c1ccc(F)cc1	none (no result: CDK5 inh, dFosB act, PAX8 inh HTS)
C=CCNC(=O)[C@@H]1[C@H]2C(=O)O[C@H](c3ccccc3)[C@H](c3ccccc3)N2[C@H](c2ccccc2OCCO)[C@@]12C(=O)N(C(=O)OCCOC)c1ccccc12	PAX8 inh HTS 87 (no result: CDK5 inh, dFosB act, GSIS activator)
O=C(c1cc(COc2ccc3ncccc3c2)on1)N1CCC[C@H]1CO	HIV Env fusion 58.7
Cc1cc(CN(C)C(=O)c2cc(COc3ccc4ncccc4c3)on2)on1	PAX8 inh HTS 91.2
C[C@H]1CN([C@@H](C)CO)C(=O)Cc2cc(NS(=O)(=O)c3ccc(F)cc3)ccc2O[C@@H]1CN(C)S(=O)(=O)c1ccc(F)cc1	Cneo AK release 98 (no result: CDK5 inh, dFosB act)
Cc1cc(C(=O)Nc2cccc3c2O[C@H](CN(C)S(=O)(=O)c2ccc(Cl)cc2)[C@H](C)CN([C@@H](C)CO)C3=O)n(C)n1	none (no result: CDK5 inh, dFosB act)
O=[N+]([O-])c1ccc(/C=N/n2c(-c3ccccc3)n[nH]c2=S)cc1	GSIS activator 43
CCCCNC(=O)N(O)C1N(/N=C/c2ccccc2F)C(=S)SC1(C)C (stereo not given)	HIV Env fusion 81
NNc1nc(Nc2ccccc2)nc(N2CCCCC2)n1	none (no result: HIV Env fusion, PAX8 inh HTS, GSIS activator)
CCCN(C)C[C@@H]1Oc2ncc(Br)cc2C(=O)N([C@@H](C)CO)C[C@@H]1C	none (no result: CDK5 inh, dFosB act, PAX8 inh HTS)
CCOc1ccc(CN2C(=O)c3ccccc3C2=O)cc1C(=O)Nc1nnc(SCC)s1	GSIS activator 44
O=C(NC1CCCC1)c1ccc(Cl)c(S(=O)(=O)N2CCOCC2)c1	GSIS activator 47
O=C(c1ccccc1)c1c2c(cc3sc4ccccc4[n+]13)-c1cccc3cccc-2c13	dFosB act 22, PAX8 inh HTS 66
COc1cccc(Nc2nc(CN)cs2)n1	HIV Env fusion 57.1 (no result: CDK5 inh, dFosB act, GSIS activator)
CC(=NNC(=S)Nc1ccc(C)cc1)c1ccccn1	none (no result: Cneo AK release)
C=C(C)CN1CCN(c2ccc(N3C(=O)CCCC3=O)cc2[N+](=O)[O-])CC1	GSIS activator 50
COCC(=O)Nc1ccc2c(c1)C(=O)N(C)C[C@@H](OC)[C@@H](C)CN(Cc1cccnc1)[C@@H](C)CO2	none (no result: HIV Env fusion, CDK5 inh, dFosB act)
O=C(C[C@@H]1CC[C@@H]2[C@H](COC[C@H](O)CN2CCC(F)(F)F)O1)NCc1ccc(Oc2ccccc2)cc1	none (no result: CDK5 inh, dFosB act)
C[C@H]1CN([C@@H](C)CO)C(=O)Cc2cc(NC(=O)C3CC3)ccc2O[C@@H]1CN(C)Cc1ccc(-c2ccccc2)cc1	PAX8 inh HTS 103 (no result: CDK5 inh, dFosB act)
O=C1[C@@H]2[C@H](C(=O)N1C[C@@H](COCc1ccccc1)Oc1cccc3c1S(=O)(=O)N(CCc1ccc(F)cc1)C[C@H](COCc1ccccc1)O3)[C@@H]1C=C[C@H]2C1	none (no result: CDK5 inh, dFosB act, Cneo AK release)
COc1cccc(/C=N/Nc2ncnc(N)c2[N+](=O)[O-])c1OC	none (no result: HIV Env fusion, PAX8 inh HTS, GSIS activator)
C[C@@H]1CCCCO[C@H](CN(C)S(=O)(=O)c2ccc(Cl)cc2)[C@H](C)CN([C@@H](C)CO)C(=O)c2cc(N(C)C)ccc2O1	PAX8 inh HTS 77.1 (no result: CDK5 inh, dFosB act)
COc1ccc(-c2ccc3c(c2)[C@@H]2[C@@H](CCN2C(=O)C2CCCC2)[C@H](CO)N3C)cc1	PAX8 inh HTS 75.5 (no result: CDK5 inh, dFosB act, Cneo AK release)
O=C(Nc1cccc(Cl)c1)Nc1cccc(Cl)c1	HIV Env fusion 52 (no result: GSIS activator)
C[C@H](CO)N1C[C@H](C)[C@H](CN(C)C)Oc2ccc(NC(=O)Nc3ccc(F)cc3)cc2C1=O	none (no result: HIV Env fusion, CDK5 inh, dFosB act)
CC=Cc1ccc2n(c1=O)C[C@@H]1[C@@H](CO)[C@H](C(=O)NCCC)N(Cc3ccccn3)[C@H]21 (mixture of isomers)	none (no result: HIV Env fusion, CDK5 inh, dFosB act)
Cn1c(=O)[nH]c(=O)c2c1nc(SCC(=O)Nc1ccccc1)n2Cc1ccccc1	dFosB act 54
